For data set [1], the system named is BGC-823. The data set can be described thus: Cytotoxicity against human BGC823 cells measured after 24 hrs by MTT assay. Type of data set: functional, cell-based. The conditions noted are these: BGC-823, 24 h. In a few lines: (§1)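 Cells were kept in RPMI 1640 with 10% FBS, penicillin and streptomycin at 37°C in 5% CO2. Seeding was given for A375 only, at 1×10^4/well. After 24 h, cells were exposed to compounds for 24 h; compounds were dissolved in DMSO and diluted in medium containing 0.1% DMSO. Cells were washed, given 5 mg/mL MTT for 4 h, and formazan was dissolved in DMSO and read at 492 nm. Three independent experiments were run in triplicate, with IC50 taken from viability curves.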
(In general: Tetrazolium dyes change colour on reduction, which living cells bring about.)

Data set [2] has as its system A-375. The data set can be described thus: Cytotoxicity against human A375 cells measured after 24 hrs by MTT assay. Type of data set: functional, cell-based. Particulars: A-375, 24 h; call rule not given here. The gist of the method: as §1
For data set [3], the system named is HepG2. The data set can be described thus: Cytotoxicity against human HepG2 cells measured after 24 hrs by MTT assay. The conditions noted are these: HepG2, 24 h. The data set is classed as functional, cell-based. The gist of the method:
as §1

Data set [4] is described as follows: Cytotoxicity against HELF cells measured after 24 hrs by MTT assay. The conditions noted are these: Homo sapiens. Type of data set: cell-based. The gist of the method: as §1
Data set [5] has as its system HeLa. The data set can be described thus: Induction of apoptosis in human HeLa cells assessed as necrotic cells at 1 uM measured after 24 hrs by Annexin V-FITC/propidium iodide staining based flow cytometry relative to control. The data set is classed as functional.
Data set [6] relates to A-375. The data set can be described thus: Induction of apoptosis in human A375 cells assessed as increase in intracellular ROS production at 2 uM measured after 24 hrs by DCF-DA fluorescence dye based flow cytometry relative to control. Type of data set: functional. The gist of the method: (§2)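 A375 cells were exposed to treatments for 24 h and washed with PBS. They were loaded with 20 µM DCF-DA in serum-free DMEM at 37°C for 30 min, washed with ice-cold PBS and harvested. Mean DCF fluorescence was measured by flow cytometry as the ROS level; n=3, mean±SD, relative to untreated cells.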
A general note: In flow cytometry, cells or beads pass a laser one at a time.

A short description of data set [7]: Drug uptake in mitochondria of human A375 cells at 2 uM measured after 24 hrs by Mito-Tracker Green staining based laser confocal microscopic analysis. Type of data set: ADME. In a few lines:
(§3)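 A375 cells were plated at 10^5 cells/mL for 24 h to about 70% confluence. They were exposed to 2 μM at 37°C for 24 h, washed, then stained with 100 nM Mito-Tracker Green (488 nm) for 30 min. After PBS washes, compound fluorescence (568 nm) and the mitochondrial stain were imaged by laser confocal microscopy.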

Data set [8] has as its system A-375. Nature of the data set: Induction of apoptosis in human A375 cells assessed as increase in intracellular ROS production at 1 uM measured after 24 hrs by DCF-DA fluorescence dye based flow cytometry relative to control. The data set is classed as functional. The gist of the method:
as §2

A short description of data set [9]: Drug uptake in nucleus of human A375 cells at 2 uM measured after 24 hrs by Mito-Tracker Green staining based laser confocal microscopic analysis. Type of data set: ADME. In a few lines:
as §3

The subject of data set [10] is HeLa. Nature of the data set: Induction of apoptosis in human HeLa cells assessed as early apoptotic cells at 1 uM measured after 24 hrs by Annexin V-FITC/propidium iodide staining based flow cytometry (reference value: 0.078 %). The data set is classed as functional.
The subject of data set [11] is HeLa. The data set can be described thus: Induction of apoptosis in human HeLa cells assessed as live cells at 1 uM measured after 24 hrs by Annexin V-FITC/propidium iodide staining based flow cytometry (reference value: 99.9 %). Type of data set: functional.
The subject of data set [12] is HeLa. Nature of the data set: Induction of apoptosis in human HeLa cells assessed as late apoptotic cells at 1 uM measured after 24 hrs by Annexin V-FITC/propidium iodide staining based flow cytometry (reference value: 0.058 %). The data set is classed as functional.
Data set [13] relates to A-375. The data set can be described thus: Induction of apoptosis in human A375 cells assessed as decrease in mitochondrial membrane potential at 4 uM measured after 30 mins by DiOC6 dye based flow cytometry relative to control. The data set is classed as functional. Also on record: scale not given: the % may be the effect or the level left. The gist of the method: (§4)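 A375 cells were treated at 0, 1, 2 or 4 μM, then loaded with 50 nM DiOC6 in serum-free DMEM at 37°C for 30 min. Cells were washed twice with ice-cold PBS, harvested and analysed by flow cytometry. ΔΨm is expressed as percent change versus untreated cells, as mean±SD of three determinations.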

Data set [14] relates to HeLa. Nature of the data set: Reduction in mitochondrial membrane potential in mitochondria isolated from human HeLa cells measured after 2 hrs by DiOC6 dye based HSFCM analysis. Type of data set: functional, cell-based. The gist of the method:
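Mitochondria isolated from HeLa cells were treated at 0, 1, 10, 50 or 100 µM for 2 h at 37°C and washed with MT buffer. They were stained with 500 nM DiOC6 for 15 min at 37°C, washed twice and resuspended in MT buffer. Analysis was on a laboratory-built high-sensitivity flow cytometer, recording median and mean green fluorescence against drug concentration.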

In data set [15] the test system is A-375. Nature of the data set: Induction of apoptosis in human A375 cells assessed as increase in caspase-3 expression measured after 24 hrs by Western blot analysis. Type of data set: functional, cell-based. In a few lines: (§5)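 A375 cells were treated for 24 h at 5 or 10 μM. Lysates were clarified at 12,000 g for 5 min at 4°C and protein measured by BCA. Equal protein was run on 10% SDS-PAGE and transferred to PVDF. Primary antibodies (1:1000) were applied overnight at 4°C, then secondary (1:5000) for 2 h at 37°C. Detection was by chemiluminescence with densitometry, GAPDH as internal reference.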
(Immunoblotting shows a protein as a band on a membrane.)

Data set [16] concerns A-375. Nature of the data set: Induction of apoptosis in human A375 cells assessed as loss of mitochondrial membrane potential measured after 30 mins by DiOC6 dye based flow cytometry. Type of data set: functional, cell-based. The gist of the method:
as §4

The subject of data set [17] is A-375. The data set can be described thus: Induction of apoptosis in human A375 cells assessed as increase in intracellular ROS production measured after 24 hrs by DCF-DA fluorescence dye based flow cytometry. Type of data set: functional, cell-based. The gist of the method: as §2
Data set [18] relates to A-375. The data set can be described thus: Induction of apoptosis in human A375 cells assessed as chromatin condensation measured after 24 hrs by DAPI staining based fluorescence microscopic analysis. The data set is classed as functional, cell-based. The gist of the method:
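A375 cells were treated with 1, 2 or 4 μM for 24 h, washed, and fixed in cold methanol:acetic acid (3:1) for 10 min. They were stained with 1 μg/mL DAPI at 37°C for 5 min and imaged by fluorescence microscopy at 364 nm, 400×, for nuclear morphology.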

The test system of data set [19] is A-375. Nature of the data set: Induction of apoptosis in human A375 cells assessed as increase in P53 expression measured after 24 hrs by Western blot analysis. Type of data set: functional, cell-based. The gist of the method: as §5
Data set [20] concerns A-375. Nature of the data set: Induction of apoptosis in human A375 cells assessed as decrease in mitochondrial membrane potential at 1 uM measured after 30 mins by DiOC6 dye based flow cytometry relative to control. The data set is classed as functional. Also noted: scale not given: the % may be the effect or the level left. The gist of the method:
as §4

By IC50 is commonly meant the concentration at which inhibition is half-maximal.

In the case of `CCCCCCCCC[N+](C)(CCOCCOCCO)Cc1cc(OC)c2c(c1)C(=O)c1cc(OC)cc(OC)c1C2=O` (stereo not given), the IC50 in data set [1] amounted to 32.7 µM; in [2], 28.9 µM; in [3] it was 37.7 µM; in data set [4], 40.4 µM.

As to `CCCCCCCC[N+](C)(CCCCCCCC)Cc1cc(O)c2c(c1)Cc1cc(O)cc(O)c1C2=O`, the IC50 in data set [3] and in data set [4] was over 100 µM throughout.

For the compound `CCCCCCCC[N+](CCCCCCCC)(CCCCCCCC)Cc1cc(OC)c2c(c1)C(=O)c1cc(OC)cc(OC)c1C2=O`, the 50% inhibitory concentration (IC50) in [1] is 5 µM; in data set [2], 3.46 µM; in data set [3] it was 5.45 µM; in data set [4] it was 4.5 µM.

Consider `COCCOCC[N+](CCOCCOC)(CCOCCOC)Cc1cc(OC)c2c(c1)C(=O)c1cc(OC)cc(OC)c1C2=O`, for which the half-maximal inhibitory concentration (IC50) in data set [1], in data set [2], in data set [3] and in [4] was over 100 µM in each case.

Turning to `CCCCCCCCCC[N+](C)(CCCCCCCCCC)Cc1ccc2c(c1)C(=O)c1ccccc1C2=O`, the figures for the half-inhibitory concentration (IC50) in data set [3] and in data set [4] were 1.57 µM and 5.84 µM, respectively.

Regarding `CCCCCCCCC[N+](C)(CCCCCCCCC)Cc1cc(O)c2c(c1)C(=O)c1cc(OC)cc(O)c1C2=O`, the IC50 in [1] turned out to be 3.93 µM; in [2], 2.63 µM; in [3] it was 7.39 µM; in [4] it was 9.83 µM.

`CCCCCCCCC[N+](C)(C)Cc1cc(O)c2c(c1)C(=O)c1cc(OC)cc(O)c1C2=O`: the IC50 stood at 9.76 µM in [1], 9.87 µM in [2], 10.4 µM in [3] and 21.6 µM in data set [4].

For `CCCCCCCCC[N+](C)(CCCCCCCC)Cc1cc(O)c2c(c1)C(=O)c1cc(OC)cc(O)c1C2=O.[Br-]` (stereo not given), the IC50 in data set [1] came to 2.79 µM; in [2], 1.39 µM; in [3], 4.12 µM; in data set [4], 9.65 µM. Moreover, the Activity in data set [5] was 35%; in data set [10], 0.444%; in data set [11], 3.73%; in data set [12], 60.8%; in [13], 38%; in [14], “Dose-dependent effect”. In addition, the Activity entry was “Dose-dependent effect” in data set [15]; “Dose-dependent effect” in data set [16]; “Dose-dependent effect” in data set [17]; “Dose-dependent effect” in data set [18]; “Dose-dependent effect” in [19]; 25% in data set [20]. The “fold change (FC)” value worked out at 5.8 in [6] and 2.7 in data set [8]. The Drug uptake entry in data set [7] is given as “Active”; in data set [9], “Not Active”.

`Cc1cc(O)c2c(c1)C(=O)c1cc(O)cc(O)c1C2=O` [EMODIN]: the IC50 in data set [1] is over 50 µM; in [2] it was 44.9 µM; in data set [3], over 50 µM; in data set [4], 46.3 µM.

On to `CC(=O)O[C@H]1C(=O)[C@@]2(C)[C@H]([C@H](OC(=O)c3ccccc3)[C@]3(O)C[C@H](OC(=O)[C@H](O)[C@@H](NC(=O)c4ccccc4)c4ccccc4)C(C)=C1C3(C)C)[C@]1(OC(C)=O)CO[C@@H]1C[C@@H]2O` [PACLITAXEL], for which the IC50 in data set [2] was determined as 11.3 µM.

Take `CCCCCCCCCC[N+](C)(CCCCCCCCC)Cc1cc(O)c2c(c1)C(=O)c1cc(OC)cc(O)c1C2=O` (stereo not given): the concentration for half-maximal inhibition (IC50) in [1] came to 3.85 µM; in data set [2] it was 2.2 µM; in data set [3], 3.97 µM; in data set [4] it was 9.56 µM.

For `CCCCCCCC[N+](C)(CCCCCCCC)Cc1ccc2c(c1)C(=O)c1ccccc1C2=O`, the IC50 amounted to 2.08 µM in [3] and 8.46 µM in data set [4].

The record behind these values is ChEMBL document CHEMBL4041505, “Synthesis, SAR and pharmacological characterization of novel anthraquinone cation compounds as potential anticancer agents” (Eur J Med Chem, 2017).
